According to ChEMBL document CHEMBL1132544, “Synthesis and biological evaluation of novel prodrugs of anthracyclines for selective activation by the tumor-associated protease plasmin” (1999):
In brackets after ≈: the same amount, converted by molar mass.

Legend:
Format in all cases: functional
WiDr = assay: Cytotoxicity against WIDR tumor cell line; details: Homo sapiens, read-out: ID50 (the source's name)
Outline: (§1)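 Seven human tumour lines, continuous exposure to (pro)drug for 5 days, antiproliferative effect read by microculture sulforhodamine B (SRB) assay. ID50 = concentration giving 50% inhibition of cell growth relative to untreated control cultures, in ng/mL.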

[1] = Cytotoxicity against M19 tumor cell line; details: Homo sapiens; read-out: ID50 (the source's name); outline: as §1
IGROV-1 = assay: Cytotoxicity against IGROV tumor cell line; details: Homo sapiens, read-out: ID50 (the source's name); outline: as §1
MCF7 = assay: Cytotoxicity against MCF-7 tumor cell line; details: Homo sapiens, read-out: ID50 (the source's name); outline: as §1
NCI-H226 = assay: Cytotoxicity against H 226 tumor cell line; details: Homo sapiens, read-out: ID50 (the source's name); outline: as §1
EVSA-T = assay: Cytotoxicity against EVSA-T tumor cell line; details: Homo sapiens, read-out: ID50 (the source's name); outline: as §1
A498 = assay: Cytotoxicity against A 498 tumor cell line; details: Homo sapiens, read-out: ID50 (the source's name); outline: as §1

SMILES	IC50 (WiDr) [µg/mL]	IC50 [1] [µg/mL]	IC50 (IGROV-1) [µg/mL]	IC50 (MCF7) [µg/mL]	IC50 (NCI-H226) [µg/mL]	IC50 (EVSA-T) [µg/mL]	IC50 (A498) [µg/mL]
COc1cccc2c1C(=O)c1c(O)c3c(c(O)c1C2=O)C[C@@](O)(C(=O)CO)C[C@@H]3OC1CC(NC(=O)OCc2ccc(NC(=O)[C@H](CCCCN)NC(=O)[C@H](Cc3ccccc3)NC(=O)[C@@H](C)N)cc2)C(O)C(C)O1.Cl.Cl (stereo partly drawn)	0.413	0.437	0.59	0.176	0.896	0.141	0.473
COc1cccc2c1C(=O)c1c(O)c3c(c(O)c1C2=O)C[C@@](O)(C(C)=O)C[C@@H]3OC1CC(NC(=O)OCc2ccc(NC(=O)[C@H](CCCCN)NC(=O)[C@H](Cc3ccccc3)NC(=O)[C@@H](C)N)cc2)C(O)C(C)O1.Cl.Cl (stereo partly drawn)	2.15	1.58	0.225	1.21	1.7	1.2	1.16
COc1cccc2c1C(=O)c1c(O)c3c(c(O)c1C2=O)C[C@@](O)(C(C)=O)C[C@@H]3O[C@H]1C[C@H](N)[C@H](O)[C@H](C)O1 [DAUNORUBICIN]	0.038 (≈ 0.072 µM)	0.309 (≈ 0.586 µM)	0.113 (≈ 0.214 µM)	0.329 (≈ 0.624 µM)	0.243 (≈ 0.461 µM)	0.048 (≈ 0.091 µM)	0.487 (≈ 0.923 µM)
COc1cccc2c1C(=O)c1c(O)c3c(c(O)c1C2=O)C[C@@](O)(C(=O)CO)C[C@@H]3O[C@H]1C[C@H](N)[C@H](O)[C@H](C)O1 [DOXORUBICIN]	0.011 (≈ 0.0202 µM)	0.016 (≈ 0.0294 µM)	0.06 (≈ 0.11 µM)	0.01 (≈ 0.0184 µM)	0.199 (≈ 0.366 µM)	0.008 (≈ 0.0147 µM)	0.09 (≈ 0.166 µM)
